Here are results for three compounds from article PMC6489498 (Inorganic chemistry, 2017).

Where two headings read alike, the source gives them in different places.

The nature of data set [1]: MBP hydroxyl pKa from pH-dependent optical spectra. The data set is classed as physicochemical.
A further data set relates to CoCA. Type of data set: physicochemical, bovine. The settings on record: calculated from first addition (3.75 μM MBP) to 38 μM CoCA; thione coordinated. The method, boiled down: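 UV-vis titration of 38 μM CoCA with MBP in 50 mM phosphate, pH 7.5. ΔA of protonated and deprotonated bands converted to concentrations using the εOH–εO− difference, then to mole fractions vs MBP added. Effective pKa calculated from the first addition (3.75 μM), […]. Shift expressed relative to the free-MBP hydroxyl pKa.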

The next data set addresses ZnCA. To be noted: with ZnCA; ref 7 (Martin, et al); cited from earlier work.
Where [2] appears, read: solution of the free MBP, pH varied (UV-vis optical spectra).

As usually defined, the pKa is the negative logarithm of the acid dissociation constant. Read a low pKa as a group that gives up its proton readily. In general, Ki refers to a dissociation constant, usually derived from enzyme kinetics or from competition with a known ligand. `Cc1occc(=S)c1O` [TM, 3-hydroxy-2-methyl-4H-pyran-4-thione]: the values for the pKa in data set [1] and in data set [1] (setting [2]) were 9 and approximately 9, respectively. The “effective pKa” value in the data set with CoCA is on record as 8.3. Besides, the Ki at ZnCA was 1400 µM.

As for `Oc1coccc1=S` [TPMA, 3-hydroxy-4H-pyran-4-thione], the figures for the pKa in data set [1] and in data set [1] (setting [2]) were 9.5 and approximately 9.5, respectively. Besides, in the data set on CoCA, the “effective pKa” value was 8.4. Moreover, the Ki on ZnCA is 1100 µM.

As to `Cc1cc(=S)c(O)co1` [ATM, 5-hydroxy-2-methyl-4H-pyran-4-thione], the pKa was 8.3 in data set [1] and approximately 8.3 in data set [1] (setting [2]). Also, in data set [1] (expected from pKa), the “deprotonated form present at physiological pH” value is ~ 15%. In addition, the “effective pKa” value in the data set on CoCA is 7.6. Besides, on ZnCA, the Ki is 650 µM.
